According to PubChem BioAssay AID465 (The Scripps Research Institute Molecular Screening Center, 2006):
Screen size: about 62,000 compounds; about 130 (0.21%) were called active.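 How the source made its calls: active means inhibition above the mean of all tested compounds plus 3 SD (cut at about 40% in these data); inactive means the rest.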 What follows is part of a selection rich in actives, with near analogues and random picks from the rest.

Test: lowered NF-kB luciferase signal in HEK293 cells – cell-based, HEK-293 luciferase reporter, PMA/ionomycin, luminescence, antigen receptor NF-kB inhibitor project, primary screen (AID 465);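 further: 0% = stimulated DMSO wells and 100% = 10 µM reference inhibitor 5653914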
Settings: HEK-293 NF-kB luciferase reporter, at 3 µM, hits give high values
In short: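 Material: HEK-293 cells with stable firefly luciferase reporter driven by four HIV NF-kB elements / Also added: PMA plus ionomycin mix as NF-kB-activating stimulus / Compound dosing: 3 µM once, 0.30% DMSO / Times: 1 h pretreatment, 16 h stimulation, 37 °C / Signal: luminescence / Evaluation: per-plate % inhibition versus controls / Benchmarks: DMSO and 10 µM reference inhibitor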

inhibition, inactive:
Oc1c(C(c2cccs2)N2CCN(c3ccc(F)cc3)CC2)sc2ncnn12 (stereo not drawn) -1%
Cc1ccc(OS(=O)Nc2cccc3nccnc23)cc1 (stereo not drawn) 8.8%
CC1CCCN(Cc2nc3c(c(=O)n(C)c(=O)n3C)n2Cc2cccc3ccccc23)C1 (stereo not drawn) 30.3%
CCOc1ccc(OCC)c(NC(=O)C2CCN(S(=O)(=O)c3c(C)noc3C)CC2)c1 15.5%
CC1C(c2ccccc2)=[N+]([O-])C2(CCCC2)N1O (stereo not drawn) 5.7%
COc1ccc(C)cc1NC(=O)c1[nH]c(C)c(C(C)=O)c1C 8.7%
O=c1cccc(-c2ccc(Br)cc2)o1 10.6%
CC(=O)N1CCN(c2ccc(NCc3ccc(C(C)C)cc3)cc2)CC1 -0.9%
CCC(c1nnnn1C1CCCC1)N(Cc1cccs1)Cc1cc2cccc(C)c2[nH]c1=O (stereo not drawn) 1.1%
CCCCCN(C(=O)NC(=O)Nc1ccccc1OC)S(C)(=O)=O 7.9%
C=CCc1cccc2cc(C(=O)N3CCN(C(=O)OCC)CC3)c(=O)oc12 -6.7%
COc1cccc(NS(=O)(=O)c2ccc3[nH]cc(C(=O)NCCCOC(C)C)c(=O)c3c2)c1 9%
Cn1c(=O)c2c(nc(SCCNS(=O)(=O)c3ccccc3)n2C)n(C)c1=O 11.9%
Cc1ccnc(N2CCN(C(=O)CSc3nc4ccccc4nc3N3CCCCC3)CC2)c1 5.5%
O=C(O)CCCC(=O)Nc1ccccc1-n1ccnc1 -1.2%
Cc1cc(C)cc(OCc2nnc(SCC(=O)OC3CCCCC3)o2)c1 17.6%
Cc1ccc(C)c(S(=O)(=O)N2CC(=O)Nc3ccccc32)c1 13.2%
Cc1cccc(NC(=O)C2CCCN2S(=O)(=O)c2ccc(F)cc2)c1C (stereo not drawn) 19.8%
O=C(O)CCC(=O)Nc1ccc(N2CCOCC2)cc1 7.6%
O=C(CSC1=NCCS1)Nc1nc(-c2ccccc2)cs1 -2.2%
Cc1ccn2cc(C(=O)NC3CCN(Cc4ccccc4)CC3)nc2c1 6.4%
CCC(=O)Nc1cccc(NC(=O)CSc2nnc(-c3ccc(NS(C)(=O)=O)cc3)n2C)c1 1.5%
CC(C)(C)OC(=O)c1c(N)n(CCCN2CCCC2=O)c2nc3ccccc3nc12 11.9%
CCn1cc(C(=O)NC2CCCCCC2)c(=O)c2cc(S(=O)(=O)N3CCCCC3)ccc21 20.8%
O=C(c1ccco1)N1CCN(C(=O)c2ccc(COc3ccc(F)cc3)o2)CC1 7%
CCCC(CCC(=O)OC)(C(=O)OCC)c1csc(N)n1 (stereo not drawn) 2.1%
O=P(O)(CN1CCCCC1)CN1CCCCC1 4.4%
O=C(NCCN=C1NS(=O)(=O)c2ccccc21)c1ccc(S(=O)(=O)N2CCOCC2)cc1 11.1%
CC(C)Cc1ccc(S(=O)(=O)N2CCN(C(=O)c3ccco3)CC2)cc1 9.1%
CCCCNc1nc2ccccc2nc1NS(=O)(=O)c1cccs1 3.3%
Fc1ccc(Cn2nnnc2C(c2cccs2)N2CCCCCC2)cc1 (stereo not drawn) 9.2%
COC(=O)c1ccc2c(=O)n(CC3CCCO3)c(=S)[nH]c2c1 (stereo not drawn) 12.2%
CC(=O)Nc1ccc(NS(=O)(=O)c2cc(C)sc2C)cc1 11.3%
COCc1[nH]nc2c1C(C1C=CCCC1)C(C#N)=C(N)O2 (stereo not drawn) -9.1%
O=C(COC(=O)C12CC3CC(CC(C3)C1)C2)NCc1ccco1 3.7%
Cc1noc(/C=C/N(C)C)c1S(=O)(=O)N1CCCC(C(=O)NCc2ccco2)C1 (stereo not drawn) 5%
COc1ccc(-c2nnc(SC(=O)N3c4ccccc4Sc4ccccc43)o2)cc1 9.5%
COc1ccc(C(=O)Nc2ccc3c(c2)OCO3)cc1OC -6.2%
CNC(=O)CN1C(=O)c2ccccc2S1(=O)=O 16.9%
Cc1c(C(=O)N2CC(C)OC(C)C2)sc2nc(-c3ccccc3)cn12 (stereo not drawn) -1.4%
Cc1cc(=O)n2c3c(cccc13)CCC2 7.5%
Cc1ccsc1C(=O)OCC(=O)c1cc2ccccc2o1 3.8%
Cc1nc2c(-c3ccc(F)cc3)c(C)nn2c(C)c1CCC(=O)N1CCN(c2ccccn2)CC1 0.2%
Cc1nnc(SCC(=O)N(C(C)C)C(C)C)nc1C 6.1%
CCCCOc1ccc(-c2nnc(-c3ccco3)o2)cc1 -34%
O=C(O)c1cccc2c1C(=O)N(C1CCCCC1)C2 8.4%
C=CCNC(=O)c1cc(-c2ccccc2O)on1 -6.4%
O=C(CN1CCN(C(=O)c2ccco2)CC1)Nc1ccc(Cl)c(C(F)(F)F)c1 3.2%
COC(=O)c1ccc(NC(=O)CN(c2ccc(C)cc2)S(=O)(=O)c2c(C)n[nH]c2C)cc1 21.2%
O=C(NC1CCCCC1)C1CCCN(S(=O)(=O)c2cccs2)C1 (stereo not drawn) 10.2%
Cc1cccc(NC(=O)c2ccc3ccccc3n2)n1 -33.4%
COc1ccccc1NC(=O)CN1CCN(S(=O)(=O)c2ccc(Br)cc2)CC1 4.2%
O=C(NC(=O)c1ccc(Cl)c(Cl)c1)OC1CCS(=O)(=O)C1 (stereo not drawn) 21.6%
CCCOC(=O)Cc1c(O)c2ccccc2[nH]c1=O 6.5%
CCCCOc1ccc(-c2ncc(C(=O)OCC)c(N)n2)cc1 5.2%
CCC1=C/C(=C\c2ccc3c(c2)OCO3)C(=O)S1 21.2%
Cc1cc(C)c(NC(=O)CS(=O)CC(=O)Nc2cccnc2)c(C)c1 (stereo not drawn) 18.1%
O=C(CCC(=O)N1CCN(S(=O)(=O)c2ccccc2)CC1)NC1CCCc2ccccc21 (stereo not drawn) 15.4%
Cc1cc(C)c(S(=O)(=O)NCCCN2CCOCC2)cc1Br 11.3%
Cc1cc(C(=O)COC(=O)c2cccs2)c(C)n1-c1c(C)n(C)n(-c2ccccc2)c1=O 20%
COc1cccc(N(CC(=O)Nc2cccc(F)c2)S(C)(=O)=O)c1 22.4%
CCOC(=O)N1CCN(C(=O)c2nn(-c3ccc(C)cc3)c(=O)c3c2c2ccccc2n3C)CC1 20.4%

inhibition, active:
COc1cccc2c(C)c(C(=O)O)[nH]c12 48.7%
